# Most compounds without a hit are left out; they make up all but 3.5% or so of the library.
# rRNA inh HTS = reduced GFP signal of wild-type E. coli, primary screen, bacterial rRNA inhibitor project, GFP/RFP fluorescence, OD600, single point; 1.6% of 350,000 active; E. coli WT GFP vs humanized-ribosome RFP mutants, 24 h; stronger effect = lower value; DMSO median 0, no signal -100; AID 720706, 2013; GFP signal change (wild-type ribosome), % (concentration not given with the values);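 active means significant combined selectivity score with lowered wild-type GFP, culture density cut under 30%, mutant RFP and density less affected; inactive means any of these conditions unmet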
# HIV Env fusion = inhibitors of HIV-1 Env-driven cell-cell fusion, primary screen, HeLa-JRFL effector, CEM21 target cells, luciferase | inhibition, % at 12.3 µM | 1.1% of 360,000 active | AID 651610, 2012;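 active means mean replicate inhibition score of at least 50 and every replicate individually at or above 50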;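 further: 0% = plate neutral controls and 100% = maraviroc near 300 nM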
# Cneo AK release = Cryptococcus neoformans cell lysis inducers, primary screen, AK release luminescence, single concentration; 0.2% of 360,000 active; C. neoformans lysis, adenylate kinase release luminescence, 4 h; normalised: neutral wells 0, clomiphene wells 100; AID 651654, 2012; lysis activity, % at 15 µM;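 active means mean lysis activity across replicates of at least 80%, whatever share of replicates individually reach that level; inactive means mean lysis activity below 80%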
#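 Test system: log-phase Cryptococcus neoformans yeast cells; Quantity: yeast cell density of 5 × 10^6 cells/mL; Buffer or medium: YPD; Doses: single compound concentration per well; Timing: 4 h at 37 °C static, read 1 h later; Measured by: AK luminescence; Read-out basis: lysis from increased AK signal; Control set: Clomiphene as positive control.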
# PGC1a acetyl inh = inhibitors of PGC1a acetylation signal, primary screen, cell-based, U2OS, AlphaScreen, inhibitor mode. AlphaScreen anti-acetyl-lysine; with virally co-expressed GCN5 acetyltransferase. inhibition, % at 15.6 µM. 0.17% of 350,000 active. AID 651687, 2012;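 active means every replicate shows inhibition of at least 40%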;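 further: 0% = neutral control wells and 100% = positive control wells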
# FGF22 binding = binders of human FGF22 protein, primary screen, FGF22 synaptogenesis inhibitor project, biophysical, thermal shift, single point; activity (Tm shift, normalised), % at 9.99 µM; 1.5% of 340,000 active; Fibroblast growth factor 22 (Homo sapiens), Q9HCT0; recombinant FGF22 thermal shift, SYPRO orange fluorescence; percent of sucrose octasulfate shift, DMSO zero; AID 651658, 2012;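 active means mean Tm shift, scaled 0 neutral to 100 positive control, at about 1.3% or above, every replicate too, limit read from the data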
# Target sequence (Q9HCT0 whole entry, looked up): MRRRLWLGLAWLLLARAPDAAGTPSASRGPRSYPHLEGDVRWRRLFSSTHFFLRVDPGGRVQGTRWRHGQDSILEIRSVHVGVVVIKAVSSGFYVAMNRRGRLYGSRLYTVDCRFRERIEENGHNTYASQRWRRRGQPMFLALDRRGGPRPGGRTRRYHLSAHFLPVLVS
# ERAP1 HTS inh = human ERAP1 aminopeptidase inhibitors, primary screen, biochemical, single point, plate reader; Endoplasmic reticulum aminopeptidase 1 (Homo sapiens), Q9NZ08; recombinant ERAP1, Leu-AMC fluorescence, 60 min; inhibition, % at 10.7 µM; 0.15% of 340,000 active; AID 652197, 2013;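 active means mean replicate inhibition of at least 30%, or all replicates individually reaching that 30% level; inactive means mean below 30% and not every replicate reaching it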;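 further: 0% = neutral control wells and 100% = L-leucinethiol positive control wells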
# An asterisk follows results filed as active; ? = inconclusive; / = no result given; [ ] = dose if it differs, or a comment.
SMILES,rRNA inh HTS,HIV Env fusion,Cneo AK release,PGC1a acetyl inh,FGF22 binding,ERAP1 HTS inh
CCOc1ccccc1N1CCN(C(=O)C2=CC=CN3CCS(=O)(=O)N=C23)CC1,12.6,-4.5,1.3,1.3,-0.3,56.3*
CCc1cc(=O)oc2cc(OCC(=O)OC)c(Cl)cc12,/,-58.5,5.9,12.9,/,/
CCN(CC)C(=O)CSc1ncnc2sccc12,20.4,14.4,/,/,0.0,-0.3
COc1cc(OC)nc(NC(=O)CSc2nc3ccccc3[nH]2)n1,-14.5,/,0.9,-4.3,0.2,5.2
COc1ccc(CN2CCN(C(=O)c3ccccc3C(=O)c3ccccc3)CC2)cc1F,-17.6,-21.1,-3.1,6.3,44.0*,-3.5
O=C(COC(=O)Cn1cnc2ccccc21)Nc1cc2c(cc1Cl)C(=O)c1ccccc1C2=O,-16.1,-174.8,-2.4,/,44.1*,-1.1
O=C1C(N2CCOCC2)=C(n2nnc3ccccc32)C(=O)c2ccccc21,/,80.4*,-4.7,61.3*,/,/
CCCCCCCCN1C(=O)[C@@H](CC(=O)NCCCN2CCCC2=O)C[C@@]2(C(=O)OC)C1=C[C@H](C(C)(C)C)O[C@@H]2C,-1.6,?,/,/,-0.3,2.4
CS(=O)(=O)N1CCC(C(=O)Nc2ccccc2Cl)CC1,7.2,-0.4,-1.0,0.5,0.4,0.0
COc1ccc(-c2cnc3c(c2)C(=O)N([C@H](C)CO)C[C@H](C)[C@H](CN(C)C(=O)NC(C)C)O3)cc1,1.2,-14.2[16.7 µM],1.6,6.2,-0.2,-0.2
COc1ccc(NS(=O)(=O)c2cc(NC(=O)c3cnccn3)ccc2OC)cc1Br,-30.9*,-6.6,0.6,-6.5,-0.3,-3.2
C[C@@H](C(=O)NCc1ccc(S(C)(=O)=O)cc1)[C@H]1C[C@]1(C)[C@H](NC(=O)OCc1ccccc1)c1ccccc1,-19.4,55.2*,/,/,-0.2,-5.2
CCOC(=O)c1ccc(NC(=O)Cn2nnc(-c3ccccc3C)n2)cc1,/,/,2.4,26.4,/,/
Cc1ccc2[nH]c(C(=O)NN=C3CCCCC3)c(-c3ccccc3)c2c1,-17.2,7.3,/,-6.2,42.9*,-0.4
Cc1cc(C)n2nc(C)c(Br)c2n1,7.7,-3.5,-0.9,-9.8,44.2*,-1.3
C=CCNC(=O)C1CCN(S(=O)(=O)CC)CC1,/,/,2.5,0.2,/,/
CCOc1cc(C)nc(N2CCC(C(=O)Nc3ccccc3OCC)CC2)n1,/,/,4.8,7.7,/,/
C=CCn1c(SCC(=O)Nc2ccccc2OC)nc2c([nH]c3ccccc32)c1=O,0.5,63.1*,0.9,1.9,-0.1,3.6
COc1ccc(CCNC(=O)c2cc([N+](=O)[O-])ccc2N2CCOCC2)cc1,7.8,-17.8,/,/,0.0,-0.1
Cc1cc(C)cc(C(=O)NCC(=O)OCC(=O)N2c3ccccc3NC(=O)C2(C)C)c1,8.8,7.7,-6.6,24.2,-0.2,4.9
O=C(CSc1ccc2ccccc2c1)Nc1ccncc1,-50.2,/,-0.2,-7.2,0.8,2.3
c1csc(CNc2ncnc3sccc23)c1,/,80.0*,-2.6,26.9,/,/
O=C(Nc1ccc(OCC(=O)N2CCC(Cc3ccccc3)CC2)cc1)c1ccco1,/,13.6,0.8,-67.4,/,/
CCOC(=O)c1c(C)nc(C)c(C(=O)OCC)c1-c1cccnc1,3.9,-28.3,0.4,/,-0.2,0.9
COc1cc(CNc2ncnc3c2ncn3[C@H]2CN(Cc3cccc4ccccc34)C[C@@H](CO)O2)cc(OC)c1OC,8.4,-24.1,0.0,-11.6,0.1,11.1
SMILES,rRNA inh HTS,HIV Env fusion,Cneo AK release,PGC1a acetyl inh,FGF22 binding,ERAP1 HTS inh
C=CCc1c(C)nc(-c2ccccc2)nc1N/N=C/c1ccncc1,5.7,-6.7,/,/,43.1*,-0.2
Cn1cc(/C=N/NC(=O)c2cc3cc(Br)ccc3o2)c2ccccc21,1.3,-7.0,-2.3,-4.4,-0.2,-0.3
CCn1c(NCCO)nc2c(c1=O)C(C)(CC)Cc1ccccc1-2 (stereo not given),-28.2*,11.1,/,/,0.1,-4.1
Cc1ccnc(NC(=O)c2ccc(Cl)cc2Cl)n1,7.2,18.3,/,/,43.1*,0.8
CC(C)NC(=O)Nc1ccc2c(c1)CC(=O)N([C@H](C)CO)C[C@H](C)[C@H](CN(C)Cc1ccc(Oc3ccccc3)cc1)O2,-7.7,/,1.7,-4.6,-0.3,4.1
CCCCN1CC(COCc2ccccc2)Oc2cccc(Oc3ccc(C(C)C)cc3)c2S1(=O)=O (stereo not given),/,63.5*,-2.1,6.7,0.2,-0.8
Cc1cc(C)nc(NC(=O)c2ccc(COc3ccccc3Cl)cc2)c1,-23.8*,-1.9,-2.0,4.5,44.0*,0.6
CCOC(=O)[C@@H]1[C@H]2COc3ccccc3[C@@H]2N2C(=O)N(c3ccc(C)cc3)C(=O)[C@@]12C,5.0,-28.3,4.0,-7.0,0.2,-1.3
Cc1ccc(/C=C/C(=O)O)cc1S(=O)(=O)N1CCc2ccccc2C1,-19.8,-13.8,/,-15.7,43.3*,-3.3
CC(=O)N1c2ccc(S(=O)(=O)N(C)c3cc(C)ccc3C)cc2CC1C (stereo not given),-29.3*,-14.8,0.8,-4.2,-0.1,0.2
Cn1c(NCc2c(O)ccc3ccccc23)nc2ccccc21,/,71.0*,/,/,/,/
CCOC(=O)c1c(C)n(CCOc2ccccc2)c2ccc(O)cc12,1.9,-9.5,-0.7,-11.0,-0.1,3.6
Cc1ccccc1-c1ocnc1C(=O)Nc1ccccc1NC(=O)c1ccccn1,-17.2,4.9,1.7,-26.6,-0.8,1.4
C[C@H]1CNC(=O)c2c(C(=O)N(C)Cc3ccccc3)ncn21,9.8,18.0,/,/,-0.4,-5.6
Cc1cccc(Nc2c(F)c(F)c(F)c(F)c2C(=O)O)c1,-30.5*,-6.0,/,11.7,0.8,3.0
